Hits are enriched below; roughly 1.4% of the tested compounds scored in any of these assays.
FXIIa inh = inhibitors of human coagulation factor XIIa; 220,000 tested, 0.3% active; P00748; AID 800; purified FXIIa, Boc-QGR-AMC fluorogenic substrate, 2 h; inhibition, % at 5 µM; in the data active = inhibition above about 40%
Calpain2 inh = calpain II (pig) inhibition. purified calpain II, fluorogenic peptide substrate, 30 min. inhibition, % at 16 µM. 220,000 tested, 0.37% active;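 active = inhibition above about 50%, limit read from the data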
Thrombin inh = thrombin (human) inhibition. alpha-thrombin, Boc-VPR-AMC fluorogenic substrate cleavage. inhibition, % at 5 µM. 220,000 tested, 0.26% active. P00734;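 active = inhibition at or above 40%; inactive = inhibition below 40%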
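Material: human alpha-thrombin protein; Also added: Boc-VPR-AMC substrate, 15 µM final; Timing: enzyme reaction carried out at room temperature; Signal: fluorescence, ex 355 nm, em 460 nm; Measure: % inhibition of thrombin; Controls: enzyme without compound as high, wells lacking enzyme as low.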
KLK5 inh = kallikrein 5 (human) inhibition; Q9Y337; recombinant hK5, fluorogenic AMC substrate cleavage; inhibition, % at 5 µM; 210,000 tested, 0.59% active; AID 873;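 active = inhibition of 40% or more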
Target sequence (Q9Y337 67-293 limits assumed): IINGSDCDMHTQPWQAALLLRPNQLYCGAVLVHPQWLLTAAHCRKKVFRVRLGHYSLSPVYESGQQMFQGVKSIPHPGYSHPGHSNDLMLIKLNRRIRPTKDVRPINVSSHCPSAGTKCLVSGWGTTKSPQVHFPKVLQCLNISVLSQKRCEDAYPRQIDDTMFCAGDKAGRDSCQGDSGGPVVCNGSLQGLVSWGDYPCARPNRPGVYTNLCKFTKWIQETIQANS
FXIa inh = blocks human coagulation factor XIa protease activity. 220,000 tested, 0.14% active. P03951. inhibition, % at 5 µM. purified FXIa, Boc-Glu-Ala-Arg-AMC fluorogenic substrate;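 active = inhibition of at least 40%; inactive = inhibition below 40%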;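 note: fluorescence of freed AMC excited at 355 nm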
Large screens that a line does not name were inactive; ! = not confirmed by another sample.

COc1ccc(CC(=O)Nc2cc(C)ccn2)cc1	KLK5 inh 82
O=C(CN(C(=O)CSc1nnc(COc2ccccc2)o1)c1ccc(F)cc1)NC1CCCCC1	KLK5 inh 130
COc1ccc(-c2cnc(N)n2CC2CCCO2)cc1 (configuration not stated)	none
CCOC(=O)C1=C(C)N=C2SCCC(=O)N2C1c1sccc1C (configuration not stated)	none
Cc1ccc(C(CC(=O)NCCCN(C)C)c2ccc(OC(C)C)cc2)cc1 (configuration not stated)	FXIIa inh 63
Oc1cccc(-c2nc3ccccc3s2)c1	Thrombin inh 104, KLK5 inh 63
CSc1nc(-c2ccccc2)nn1S(=O)(=O)c1ccc(Cl)cc1	none
Cc1cccc(C(C)C)c1-n1nnnc1-c1ccccc1	none
Cn1c(SCC(=O)N2CCc3ccccc3C2)nnc1-c1cccs1	KLK5 inh 42.6
O=C(O/N=C/c1ccc2c(c1)OCO2)c1ccc([N+](=O)[O-])cc1	Calpain2 inh 70.0
CC(=O)N1CCC(=NNC(=O)CSc2cc(C)c(Br)cc2C)CC1	none
Cc1cc(C)n(/N=C/c2ccccc2)c(=O)c1C#N	FXIIa inh 57.5
Cc1cc(F)ccc1N1CCC(N2CCN(C(C)C)C(CCO)C2)CC1 (configuration not stated)	none
Cc1cccc(NC(=O)CSc2nnc(CNC(=O)c3cccs3)o2)c1C	none
O=C(Nc1ccc(F)cc1)C(c1ccccc1)N1CCN(S(=O)(=O)c2ccccc2)CC1 (configuration not stated)	none
Cc1ccc(N(Cc2ccc(C(=O)NCCSc3ccccn3)cc2)S(C)(=O)=O)cc1C	none
COCC(=O)n1nc(-c2ccccc2)nc1NCc1ccc(F)cc1	Thrombin inh 90
c1ccc(-c2csc3ncnc(NCC4COc5ccccc5O4)c23)cc1 (configuration not stated)	FXIIa inh 41, KLK5 inh 57
O=C1C(c2ccccc2)SC(=Nc2ccccc2)N1S(=O)(=O)c1ccccc1 (configuration not stated)	Calpain2 inh 54
Cn1c(CCNC(=O)c2ccccc2Cl)n[nH]c1=S	none
O=C(NCc1ccccc1)c1cccnc1N1CCOCC1	KLK5 inh 72.1
Cc1ccc(N=c2c([N+](=O)[O-])nn(-c3ccc4c(c3)OCCO4)n2O)c(Cl)c1	Calpain2 inh 53
COc1cc(CNc2ccc(O)cc2)cc(Br)c1OCc1ccccc1F	none
CCOC(=O)c1c(C)[nH]c(C)c1C(=O)COC(=O)/C=C/c1cccc(F)c1	KLK5 inh 52
Cc1cccc(N2C(=O)CSC23CCCCC3)c1	none
O=C1c2ccccc2C(=O)N1CCCCSc1nnnn1-c1ccccc1	Calpain2 inh 54
O=c1oc(-c2cccnc2)nc2ccccc12	Thrombin inh 82
O=C(O)c1cccc(N2C(=O)/C(=C/c3ccc(SCc4ccc(Cl)cc4)o3)SC2=S)c1	Calpain2 inh 69
Cc1nn(CC(=O)Nc2ccc3c(c2)oc2ccccc23)c(=O)c2ccccc12	none
O=C(O)c1cc(Sc2ccc(Br)cc2)nc2ccccc12	KLK5 inh 43
Cc1nn2c(NCc3ccccn3)c3c(nc2c1-c1ccccc1)CCC3	none
CC(C)(C)C(=O)COC(=O)CNC(=O)c1ccc(Oc2ccccc2)cc1	KLK5 inh 44
Cc1c(C(=O)NCc2ccccc2)oc2ccc(S(=O)(=O)N3CCCC3)cc12	none
Cc1ccnc(NC(=O)CCCOc2ccc(Cl)cc2C)c1	KLK5 inh 41
COc1ccccc1NC(=O)C1=C(C)Nc2ncnn2C1c1cccs1 (configuration not stated)	none
O=c1[nH]c(=O)n(Cc2ccco2)c2c1C(C(F)(F)F)(C(F)(F)F)N=C(c1ccc(F)cc1)N2	none
O=C(c1ccco1)N1CCN(c2ncnc3scc(-c4cccs4)c23)CC1	none
Cc1cccc(OCCCSc2nc3ccccc3[nH]2)c1	none
FC(F)(F)c1cccnc1Oc1ccc(C2=NCCS2)cc1	none
COc1ccccc1C(=O)N1c2ccccc2Sc2ccccc21	none
CCCCCCCCCCCCCCCCn1cc[n+](C)c1	Calpain2 inh 54.0!
COc1ccc(C(=O)Nc2ccc3oc(-c4cccc(Cl)c4)cc(=O)c3c2O)cc1	none
Cc1ccccc1OCCCC(=O)Nc1nccs1	none
O=C(Nc1cc(=O)c2ccccc2o1)N1CCOCC1	none
CCOc1ccc(NC(=O)CCSc2nnc(C)s2)cc1	KLK5 inh 46.5
Cc1cc(C)nc(SCCS(=O)(=O)Cc2ccc(Cl)cc2)n1	none
Cc1ccc(C)n1-c1cccc(C(=O)O)c1	none
COc1ccc(C(C(=O)NC2CCCC2)N(Cc2ccccc2)C(=O)CNC(=O)c2ccco2)cc1 (configuration not stated)	none
C/C(=N\NC(=O)c1cccc(N/N=C(\C)c2ccccc2)c1)c1ccccc1	FXIIa inh 63
c1coc(-c2nc(-c3ccco3)c(-c3ccco3)nc2-c2ccco2)c1	KLK5 inh 71
CCOC(=O)N1CCN(C(=O)c2oc3ccc(S(=O)(=O)N4CCOCC4)cc3c2C)CC1	Thrombin inh 40
O=C1ON=C(c2ccc(Cl)cc2)/C1=C/c1ccc(O)cc1	none
CCn1c(SCC(=O)c2ccc(Cl)cc2)nnc1C(C)C	none
CCN(CC)C1=CC(=O)OC12CCCCC2	none
Cc1noc(C)c1COc1ccc(C(=O)OCC(=O)N2c3ccccc3NC(=O)C2(C)C)cc1	none
O=C(Cn1c(-c2cscn2)nc2ccccc21)Nc1ccccc1F	KLK5 inh 42.3
O=C(CNC(=O)c1ccccc1)NCC(=O)OCC(=O)c1ccc(F)cc1	KLK5 inh 80
O=C(NC1CCCCC1)C(=O)c1c(-c2ccccc2)[nH]c2ccccc12	none
C/C(=N\NC(=O)c1cccc(N/N=C(\C)c2ccncc2)c1)c1ccncc1	none
Cc1ccc(C)c(NC(=O)Cn2nnc(C(=O)Nc3c(C)cccc3C)c2N)c1	KLK5 inh 52.4
Cc1nc(NCc2ccccc2)c2cc[nH]c2n1	none
COC(=O)c1ccccc1NC(=O)C1CC(=O)N(c2ccc(F)cc2)C1 (configuration not stated)	Thrombin inh 50.3, KLK5 inh 88.5
CCc1cc2c(N[C@@H](Cc3c[nH]c4ccccc34)C(=O)O)ncnc2s1	none
Cc1ccc(CC(=O)Nc2cc([N+](=O)[O-])ccc2F)cc1	none
COc1ccc(NC(=S)NCCc2c(C)[nH]c3ccc(OC)cc23)cc1	Calpain2 inh 62
O=c1[nH]c(=O)n(Cc2ccccc2)c2c1C(C(F)(F)F)(C(F)(F)F)N=C(c1ccco1)N2	Thrombin inh 40, KLK5 inh 147
CCOC(=O)c1[nH]c(C)c(C(=O)OCC(=O)N2CC(=O)Nc3ccccc32)c1C	KLK5 inh 41.6
Cc1cc(C)n(-c2nnc(C)n2NS(=O)(=O)c2ccc(F)cc2)n1	FXIIa inh 71
CCOc1ccccc1C(=O)N1c2ccccc2Sc2ccccc21	Calpain2 inh 55
CCCCOC(=O)Sc1nc2ccccc2o1	Thrombin inh 46.3
CC1=C(C(=O)NCc2ccccn2)C2(CCC(C)CC2)OC1=O (configuration not stated)	KLK5 inh 114.5
COc1cccc(-c2nnc(SCC(=O)Nc3ccc4c(c3)OCCO4)n2Cc2ccco2)c1	Thrombin inh 42, KLK5 inh 47
Cc1ccc(CNC(=O)CSc2nc3ccsc3c(=O)n2NC(=O)c2ccccc2)cc1	none
